Article PMC3237191 (FEBS letters, 2011)

How the values were obtained:
DGKε (DGKε-His6) [1] = target: T1, DGKε (DGKε-His6) (Homo sapiens, UniProt P52429); assay: Triton X-100/DOPC mixed micelle assay with [γ-32P]-ATP; type: biochemical; settings: 0.1 mM ATP; 15 mM Triton X-100; 22.5 mol% DOPC; lysate
T1 sequence (P52429 1-567): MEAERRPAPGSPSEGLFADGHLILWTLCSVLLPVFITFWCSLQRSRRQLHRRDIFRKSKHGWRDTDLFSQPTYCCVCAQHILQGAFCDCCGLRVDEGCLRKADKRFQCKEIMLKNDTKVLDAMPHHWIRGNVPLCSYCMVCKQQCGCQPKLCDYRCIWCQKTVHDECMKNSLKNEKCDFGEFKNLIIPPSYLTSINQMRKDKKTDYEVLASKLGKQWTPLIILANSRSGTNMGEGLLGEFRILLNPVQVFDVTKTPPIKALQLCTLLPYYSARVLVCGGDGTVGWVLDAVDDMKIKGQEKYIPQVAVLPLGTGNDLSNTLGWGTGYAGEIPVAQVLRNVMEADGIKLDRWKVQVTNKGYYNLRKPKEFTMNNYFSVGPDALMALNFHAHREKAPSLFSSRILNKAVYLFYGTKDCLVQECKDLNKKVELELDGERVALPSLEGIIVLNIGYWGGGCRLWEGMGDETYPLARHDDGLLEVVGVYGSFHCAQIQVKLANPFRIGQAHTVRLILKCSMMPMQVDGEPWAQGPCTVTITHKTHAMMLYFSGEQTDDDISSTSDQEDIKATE
How it was run: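 Enzyme is the 100,000 g supernatant (30 min, 4 °C) of baculovirus-infected Sf21 cells expressing human DGKε-His6. Cells were lysed 10 min on ice in 1% NP-40, 20 mM Tris-HCl pH 7.5, 150 mM NaCl, 1 mM EDTA, phosphatase and protease inhibitors, then sonicated 5 min. DAG substrate was dried with DOPC into lipid films for the micelles, and DAG level was varied. Run in triplicate. Vmax and Km come from nonlinear regression of v0 versus [S] and from Hanes plots.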

DGKε (DGKε-His6) [2] = target: T1, DGKε (DGKε-His6); assay: Triton X-100/DOPC mixed micelle assay with [γ-32P]-ATP, nonlinear regression; type: biochemical; settings: competitive; substrate 18:0/20:4-DAG; 0.1 mM ATP; 15 mM Triton X-100; lysate
How it was run: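 DGKε-His6 was taken from the high-speed supernatant of NP-40-lysed, sonicated Sf21 cells infected with baculovirus. It phosphorylated 18:0/20:4-DAG or 20:4/20:4-DAG in Triton X-100/DOPC mixed micelles with [γ-32P]-ATP, with a phosphatidic acid species added as inhibitor. PA stock levels were set from measured phosphate content. Ki was fitted by nonlinear regression to a competitive inhibition model.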

| Km (mol%) (DGKε (DGKε-His6) [1]) | Ki, mol% (DGKε (DGKε-His6) [2]) | SMILES |
| --- | --- | --- |
| 3.5 ± 0.4 mol% |  | CCCCC/C=C\C/C=C\CCCCCCCC(=O)OC[C@H](CO)OC(=O)CCCCCCC/C=C\C/C=C\CCCCC [18:2/18:2-DAG] |
|  | 4.4 ± 1.0 mol% | CCCCC/C=C\C/C=C\C/C=C\C/C=C\CCCC(=O)OC[C@H](COP(=O)(O)O)OC(=O)CCC/C=C\C/C=C\C/C=C\C/C=C\CCCCC [20:4/20:4-PA] |
| 2.0 ± 0.7 mol% |  | CCCCC/C=C\C/C=C\C/C=C\C/C=C\CCCC(=O)O[C@@H](CO)COC(=O)CCCCCCCCCCCCCCCCC [18:0/20:4-DAG, 1-stearoyl-2-arachidonoyl-DAG] |
| 2.0 ± 0.7 mol% |  | CCCCC/C=C\C/C=C\C/C=C\C/C=C\CCCC(=O)OC[C@H](CO)OC(=O)CCC/C=C\C/C=C\C/C=C\C/C=C\CCCCC [20:4/20:4-DAG, 1,2-diarachidonoyl-DAG] |
